From publication PMC4141080 (FEBS Open Bio, 2014) come the findings set out here.

What all share (assay type): biochemical, Aplysia kurodai
Details in all cases: standard assay 37 °C; pH of kinetics not told

For test [1], the system named is ApAGL74 (74-kDa α-glucosidase). The experiment in a line: glucose release. In a few lines: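 The α-glucosidase was purified chromatographically from the ammonium sulfate (0–60%) fraction of stomach-lumen digestive fluid of sea hare. Glucose liberated from substrate was quantified with a glucose oxidase-based kit.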
Test [2] relates to ApAGL86 (86-kDa α-glucosidase). The experiment in a line: glucose release.
For test [3], the system named is ApAGL74 (74-kDa α-glucosidase). Kind of test: fluorometric 4-methylumbelliferone release. Put shortly: (§1)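 Each α-glucosidase was purified from sea hare digestive fluid. The fluid was squeezed from the stomach lumen, cut with 0–60% ammonium sulfate, then run through ion-exchange, phenyl-Sepharose, Sephacryl S-100 and Mono Q chromatography, with purity checked by SDS–PAGE. Substrate was 4-MU-α-glucoside. Released 4-methylumbelliferone was read fluorometrically (ex 365 nm, em 450 nm). One unit releases 1 μmol 4-methylumbelliferone/min at 37 °C.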

The subject of test [4] is ApAGL86 (86-kDa α-glucosidase). Kind of test: fluorometric 4-methylumbelliferone release. Put shortly:
as §1

For `OC[C@H]1O[C@@](CO)(O[C@H]2O[C@H](CO)[C@@H](O)[C@H](O)[C@H]2O)[C@@H](O)[C@@H]1O` [Sucrose], the Km (usually the substrate concentration at which the rate is half of its maximum) in test [1] worked out at 31.7 ± 2.1 mM; in test [2] it was 33.6 ± 1.55 mM.

`OC[C@H]1O[C@H](O[C@H]2[C@H](O)[C@@H](O)C(O)O[C@@H]2CO)[C@H](O)[C@@H](O)[C@@H]1O` (stereo partly shown) [Maltose]: in test [1], the Km is 4.98 ± 0.06 mM. Consider `OC[C@H]1O[C@H](OC[C@H]2OC(O)[C@H](O)[C@@H](O)[C@@H]2O)[C@H](O)[C@@H](O)[C@@H]1O` (stereo partly shown) [Isomaltose], for which the Km in test [1] amounted to 14.2 ± 0.9 mM; in test [2], 16.5 ± 0.05 mM. As to `Cc1cc(=O)oc2cc(O[C@H]3O[C@H](CO)[C@@H](O)[C@H](O)[C@H]3O)ccc12` [4MU-α-glucoside], the Km stood at 0.0479 ± 0.0106 mM in test [3] and 0.412 ± 0.006 mM in test [4].
